The source made the active and inactive calls. The calls are words filed in the database; no cut-off is given here.
Key:
[1] = target: T1, Transient receptor potential cation channel subfamily V member 1 (Rattus norvegicus, UniProt O35433); test: Displacement of [3H]RTX form rat TRPV1 receptor expressed in CHO/VR1 cell system; type: cell-based
[2] = target: T1, Transient receptor potential cation channel subfamily V member 1; test: Agonist activity at rat TRPV1 receptor expressed in CHO cells assessed as calcium uptake; type: functional, cell-based
[3] = Metabolic stability in Sprague-Dawley rat plasma at 10 ug/mL after 240 mins by HPLC; type: ADME, cell-free; details: read-out: Stability
How it was run: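 Compound added to pre-warmed rat plasma to a final 10 μg/mL and incubated 240 min. Stopped with methanol at 0 and 240 min and quantified by LC-MS. Expressed as percent of initial concentration remaining.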

[4] = Metabolic stability in Sprague-Dawley rat liver microsomes at 10 ug/mL after 60 mins by HPLC; type: ADME, Microsome; details: read-out: Stability
[5] = target: Transient receptor potential cation channel subfamily V member 1 (Rattus norvegicus) (UniProt O35433); test: Activity at rat TRPV1 receptor expressed in CHO cells assessed as changes in intracellular calcium levels at 75 pM by calcium imaging; type: cell-based
Transient receptor potential cation channel subfamily V member 1 (Rattus norvegicus), sequence (O35433 whole entry): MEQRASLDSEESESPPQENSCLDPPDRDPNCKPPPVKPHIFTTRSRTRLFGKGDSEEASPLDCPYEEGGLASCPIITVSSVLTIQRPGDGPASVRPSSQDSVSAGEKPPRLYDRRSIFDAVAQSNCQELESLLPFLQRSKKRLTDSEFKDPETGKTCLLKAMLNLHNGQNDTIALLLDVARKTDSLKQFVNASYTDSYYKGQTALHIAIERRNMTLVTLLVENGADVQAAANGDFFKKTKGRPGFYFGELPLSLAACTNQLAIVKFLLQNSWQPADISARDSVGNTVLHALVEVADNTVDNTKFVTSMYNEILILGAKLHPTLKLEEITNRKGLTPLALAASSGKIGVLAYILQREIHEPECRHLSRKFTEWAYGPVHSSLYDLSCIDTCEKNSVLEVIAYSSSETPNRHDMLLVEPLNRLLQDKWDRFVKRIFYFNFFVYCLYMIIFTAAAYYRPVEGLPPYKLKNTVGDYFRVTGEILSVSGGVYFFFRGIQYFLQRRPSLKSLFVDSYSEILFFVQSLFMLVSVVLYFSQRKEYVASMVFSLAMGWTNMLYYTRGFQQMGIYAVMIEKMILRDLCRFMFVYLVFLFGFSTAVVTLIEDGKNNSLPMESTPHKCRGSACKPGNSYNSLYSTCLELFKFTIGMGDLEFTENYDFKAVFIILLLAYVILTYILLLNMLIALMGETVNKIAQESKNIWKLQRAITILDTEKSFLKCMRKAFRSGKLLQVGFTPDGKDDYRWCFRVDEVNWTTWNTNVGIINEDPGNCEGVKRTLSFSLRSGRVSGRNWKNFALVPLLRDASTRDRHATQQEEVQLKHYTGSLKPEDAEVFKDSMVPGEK

[6] = target: Transient receptor potential cation channel subfamily V member 1 (Rattus norvegicus) (UniProt O35433); test: Agonist activity at rat TRPV1 receptor expressed in CHO cells assessed as calcium uptake relative to capsaicin; type: functional, cell-based

T1 sequence (O35433 whole entry): as above

SMILES | Ki [1] [nM] | EC50 [2] [nM] | remaining at 4 h, 10 ug/mL [3] [%] | remaining at 1 h, 10 ug/mL [4] [%] | Activity [5] | Activity [6] [%]
C=C(C)[C@@]12C[C@@H](C)[C@@]34OC(Cc5ccccc5)(O[C@@H]1[C@@H]3C=C(COC(=O)Cc1cccc(F)c1F)C[C@]1(O)C(=O)C(C)=C[C@@H]41)O2 | 3.53 | 9.1 |  |  |  | 
C=C(C)[C@@]12C[C@@H](C)[C@@]34OC(Cc5ccccc5)(O[C@@H]1[C@@H]3C=C(COC(=O)Cc1ccc(F)cc1F)C[C@]1(O)C(=O)C(C)=C[C@@H]41)O2 | 0.89 | 1.8 | 88.3 | 57.9 |  | 
C=C(C)[C@@]12C[C@@H](C)[C@@]34OC(Cc5ccccc5)(O[C@@H]1[C@@H]3C=C(COC(=O)Cc1cc(F)cc(F)c1)C[C@]1(O)C(=O)C(C)=C[C@@H]41)O2 | 8.3 | 59 |  |  |  | 
C=C(C)[C@@]12C[C@@H](C)[C@@]34OC(Cc5ccccc5)(O[C@@H]1[C@@H]3C=C(COC(=O)Cc1cc(F)ccc1F)C[C@]1(O)C(=O)C(C)=C[C@@H]41)O2 | 0.4 | 4.21 |  |  |  | 
C=C(C)[C@@]12C[C@@H](C)[C@@]34OC(Cc5ccccc5)(O[C@@H]1[C@@H]3C=C(COC(=O)Cc1ccc(NS(C)(=O)=O)cc1)C[C@]1(O)C(=O)C(C)=C[C@@H]41)O2 | 6.81 | 1.78 |  |  |  | 
C=C(C)[C@@]12C[C@@H](C)[C@@]34OC(Cc5ccccc5)(O[C@@H]1[C@@H]3C=C(COC(=O)Cc1cccc(F)c1)C[C@]1(O)C(=O)C(C)=C[C@@H]41)O2 | 2.4 | 1.92 |  |  |  | 
C=C(C)[C@@]12C[C@@H](C)[C@@]34OC(Cc5ccccc5)(O[C@@H]1[C@@H]3C=C(CNC(=O)Cc1ccc(NS(C)(=O)=O)cc1)C[C@]1(O)C(=O)C(C)=C[C@@H]41)O2 | 320 | 375 |  |  |  | 
C=C(C)[C@@]12C[C@@H](C)[C@@]34OC(Cc5ccccc5)(O[C@@H]1[C@@H]3C=C(COC(=O)Cc1ccc(F)cc1)C[C@]1(O)C(=O)C(C)=C[C@@H]41)O2 | 3.1 | 3.88 |  |  |  | 
C=C(C)[C@]12C[C@@H](C)[C@@]34O[C@](Cc5ccccc5)(O[C@@H]1[C@@H]3C=C(COC(=O)Cc1ccc(O)c(OC)c1)C[C@]1(O)C(=O)C(C)=C[C@@H]41)O2 [RESINIFERATOXIN] | 0.0426 | 0.27 | 71.7 | 57.6 | Active | 
C=C(C)[C@@]12C[C@@H](C)[C@@]34OC(Cc5ccccc5)(O[C@@H]1[C@@H]3C=C(COC(=O)Cc1ccc(F)c(F)c1)C[C@]1(O)C(=O)C(C)=C[C@@H]41)O2 | 0.98 | 5.5 |  |  |  | 
C=C(C)[C@@]12C[C@@H](C)[C@@]34OC(Cc5ccccc5)(O[C@@H]1[C@@H]3C=C(COC(=O)Cc1ccc(NS(C)(=O)=O)c(OC)c1)C[C@]1(O)C(=O)C(C)=C[C@@H]41)O2 | 0.228 | 0.106 | 90.8 | 81.4 |  | 
C=C(C)[C@@]12C[C@@H](C)[C@@]34OC(Cc5ccccc5)(O[C@@H]1[C@@H]3C=C(COC(=O)Cc1c(F)c(F)c(F)c(F)c1F)C[C@]1(O)C(=O)C(C)=C[C@@H]41)O2 | 135 |  |  |  |  | 23
C=C(C)[C@@]12C[C@@H](C)[C@@]34OC(Cc5ccccc5)(O[C@@H]1[C@@H]3C=C(COC(=O)Cc1c(F)cccc1F)C[C@]1(O)C(=O)C(C)=C[C@@H]41)O2 | 2.69 | 11.3 |  |  |  | 
C=C(C)[C@@]12C[C@@H](C)[C@@]34OC(Cc5ccccc5)(O[C@@H]1[C@@H]3C=C(COC(=O)Cc1ccccc1F)C[C@]1(O)C(=O)C(C)=C[C@@H]41)O2 |  | 4.65 |  |  |  | 
C=C(C)[C@@]12C[C@@H](C)[C@@]34OC(Cc5ccccc5)(O[C@@H]1[C@@H]3C=C(COC(=O)Cc1ccc(NS(C)(=O)=O)c(F)c1)C[C@]1(O)C(=O)C(C)=C[C@@H]41)O2 | 0.84 | 2.45 |  |  |  | 

From ChEMBL document CHEMBL1140894, “Non-vanillyl resiniferatoxin analogues as potent and metabolically stable transient receptor potential vanilloid 1 agonists” (Bioorg Med Chem, 2009)
